Results published in ChEMBL document CHEMBL1148816, “Heterotricyclic himbacine analogs as potent, orally active thrombin receptor (protease activated receptor-1) antagonists” (J Med Chem, 2007).
The source made the active and inactive calls. No cut-off for these calls is given here.

Tests used:
[1] = target: T1, Proteinase-activated receptor 1 (Homo sapiens, UniProt P25116); experiment: (§1) Displacement of [3H]haTRAP from PAR1 in human platelet membrane; type: cell membranes
T1 sequence (P25116 whole entry): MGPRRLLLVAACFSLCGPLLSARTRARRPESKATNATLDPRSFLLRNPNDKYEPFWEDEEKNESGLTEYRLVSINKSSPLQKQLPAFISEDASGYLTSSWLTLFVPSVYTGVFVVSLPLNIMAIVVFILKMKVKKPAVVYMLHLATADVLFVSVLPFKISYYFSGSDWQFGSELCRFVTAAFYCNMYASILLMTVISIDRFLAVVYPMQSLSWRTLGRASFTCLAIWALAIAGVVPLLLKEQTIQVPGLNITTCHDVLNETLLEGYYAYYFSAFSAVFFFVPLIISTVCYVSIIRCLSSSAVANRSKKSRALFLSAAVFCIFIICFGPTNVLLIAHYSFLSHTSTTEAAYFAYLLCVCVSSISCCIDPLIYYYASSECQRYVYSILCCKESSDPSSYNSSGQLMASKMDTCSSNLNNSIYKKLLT
Outline: (§2)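 Membranes from human platelets as the PAR-1 source, with tritiated high-affinity thrombin receptor activating peptide ([3H]haTRAP) as radioligand; IC50 reported ± SEM, n = 2.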

Cynomolgus monkey [2] = experiment: Inhibition of haTRAP-induced platelet aggregation in cynomolgus monkey at 1 mg/kg, po after 24 hrs; type: functional; settings: Macaca fascicularis
Outline: (§3)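 Cynomolgus monkeys dosed orally at 1 mg/kg and kept conscious in chairs; blood sampled hourly up to 6 h and again at 24 h; haTRAP added to the samples to trigger aggregation, measured by whole blood aggregometry.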

Cynomolgus monkey [3] = experiment: Inhibition of haTRAP-induced platelet aggregation in cynomolgus monkey at 1 mg/kg, po up to 6 hrs; type: functional, organism-based; set-up: dose 1 mg/kg; settings: Macaca fascicularis; outline: as §3
[4] = Half life in cynomolgus monkey at 1 mg/kg, iv and 1.5 mg/kg, po; type: ADME, organism-based, Macaca fascicularis; settings: in vivo
[5] = Bioavailability in cynomolgus monkey at 1 mg/kg, iv and 1.5 mg/kg, po; type: ADME, organism-based, Macaca fascicularis; settings: in vivo
[6] = AUC (0 to 24 hrs) in cynomolgus monkey at 1 mg/kg, iv and 1.5 mg/kg, po; type: ADME, organism-based, Macaca fascicularis; settings: plasma
[7] = Cmax in cynomolgus monkey at 1 mg/kg, iv and 1.5 mg/kg, po; type: ADME, organism-based, Macaca fascicularis; settings: in vivo
[8] = AUC (0 to 6 hrs) in rat at 10 mg/kg, po; type: ADME, organism-based; set-up: time < 6 hr, dose 10 mg/kg, route oral; settings: plasma
Outline: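 Rats given a single 10 mg/kg oral dose in 0.4% methylcellulose; plasma levels followed for 6 h and exposure reported as AUC from 0 to 6 h in ng·hr/mL.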

[9] = Tmax in cynomolgus monkey at 1 mg/kg, iv and 1.5 mg/kg, po; type: ADME, organism-based, Macaca fascicularis; settings: in vivo
[10] = Half life in iv dosed cynomolgus monkey; type: ADME, organism-based, Macaca fascicularis; settings: in vivo
Mus musculus [11] = organism: Mus musculus; experiment: Effect on liver to body weight ratio in mouse; type: functional, organism-based
Outline: (§4)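 Mouse P450 enzyme induction model run for 8 days at doses up to 100 mg/kg; end points were liver weight, liver-to-body weight ratio and spectral CYP450.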

Mus musculus [12] = organism: Mus musculus; experiment: Effect on liver weight in mouse; type: functional, organism-based; outline: as §4
Cynomolgus monkey [13] = experiment: Ex vivo inhibition of haTRAP-induced platelet aggregation in cynomolgus monkey at 3 mg/kg, po after 6 hrs; type: functional; settings: Macaca fascicularis
Outline: (§5)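 Conscious, chaired cynomolgus monkeys dosed orally at 3 mg/kg in 20% PEG-HPBCD; blood drawn at 1 h intervals to 6 h, then at 24 h; haTRAP added ex vivo as agonist; aggregation read in a whole blood aggregometer, reported as percent reduction.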

Cynomolgus monkey [14] = experiment: Ex vivo inhibition of haTRAP-induced platelet aggregation in cynomolgus monkey at 3 mg/kg, po 24 hrs; type: functional; settings: Macaca fascicularis; outline: as §5
[15] = Bioavailability in cynomolgus monkey at 3 mg/kg, po; type: ADME, organism-based, Macaca fascicularis; settings: in vivo
[16] = Tmax in cynomolgus monkey; type: ADME, organism-based, Macaca fascicularis; settings: in vivo
[17] = Cmax in po dosed cynomolgus monkey; type: ADME, organism-based, Macaca fascicularis; set-up: route oral; settings: in vivo
[18] = target: T2, Proteinase-activated receptor 1 (Homo sapiens) (UniProt P25116); experiment: as §1; type: cell membranes; outline: as §2
T2 sequence (whole entry): T1 sequence (P25116 whole entry)

Row | Compound | IC50 [1] [nM] | AUC(0-t) at 6 h [8] [ng·h/mL] | other results
1 | C[C@H]1OC(=O)[C@@H]2C[C@@H]3C[S+]([O-])CC[C@H]3[C@H](/C=C/c3ccc(-c4cccc(C(F)(F)F)c4)cn3)[C@H]12 (single isomer, unassigned; isomer 2) | 375 |  | 
2 | C[C@H]1OC(=O)[C@@H]2C[C@@H]3COCC[C@H]3[C@H](/C=C/c3ccc(-c4ccccc4F)cn3)[C@H]12 | 25 | 1050 | inhibition in vivo at 1 mg/kg (Cynomolgus monkey [2]): 55%; Activity (Cynomolgus monkey [3]): Active; half-life [4]: 8.6 h; bioavailability [5]: 71%; AUC(0-t) [6]: 3700 ng·h/mL; Cmax [7]: 610 ng/mL; Tmax [9]: 1.7 h
3 | C[C@H]1OC(=O)[C@@H]2C[C@@H]3CN(C)CC[C@H]3[C@H](/C=C/c3ccc(-c4cccc(C(F)(F)F)c4)cn3)[C@H]12 | 762 |  | 
4 | CCOC(=O)N1CC[C@@H]2[C@H](C[C@H]3C(=O)O[C@H](C)[C@H]3[C@H]2/C=C/c2ccc(-c3cccc(F)c3)cn2)C1 | 10.5 | 2220 | half-life [10]: 6.2 h; Ki [1]: 4.5 nM; Activity (Mus musculus [11]): inactive; Activity (Mus musculus [12]): inactive; inhibition in vivo at 3 mg/kg (Cynomolgus monkey [13]): 100%; inhibition in vivo at 3 mg/kg (Cynomolgus monkey [14]): 70%; bioavailability [15]: 62%; Tmax [16]: 0.7 h; Cmax [17]: 990 nM
5 | C[C@H]1OC(=O)[C@@H]2C[C@@H]3CN(S(C)(=O)=O)CC[C@H]3[C@H](/C=C/c3ccc(-c4cccc(F)c4)cn3)[C@H]12 | 15 | 5350 | inhibition in vivo at 3 mg/kg (Cynomolgus monkey [13]): 54%; inhibition in vivo at 3 mg/kg (Cynomolgus monkey [14]): 50%
6 | C[C@H]1OC(=O)[C@@H]2C[C@@H]3COCC[C@H]3[C@H](/C=C/c3ccc(-c4cccc(C(F)(F)F)c4)cn3)[C@H]12 | 17 | 545 | 
7 | C[C@H]1OC(=O)[C@@H]2C[C@@H]3CN(C(=O)C4CC4)CC[C@H]3[C@H](/C=C/c3ccc(-c4cccc(C(F)(F)F)c4)cn3)[C@H]12 | 37.5 |  | 
8 | CCOC(=O)N1CCC[C@H]2[C@H](/C=C/c3ccc(-c4cccc(F)c4)cn3)[C@@H]3[C@@H](C)OC(=O)[C@@H]3C[C@@H]21 | 224 |  | 
9 | CC(=O)N1CC[C@@H]2[C@H](C[C@H]3C(=O)O[C@H](C)[C@H]3[C@H]2/C=C/c2ccc(-c3cccc(C(F)(F)F)c3)cn2)C1 | 550 |  | 
10 | C[C@H]1OC(=O)[C@@H]2C[C@@H]3CN(C(=O)OCc4ccccc4)CC[C@H]3[C@H](/C=C/c3ccc(-c4cccc(C(F)(F)F)c4)cn3)[C@H]12 | 25 |  | 
11 | C[C@H]1OC(=O)[C@@H]2C[C@@H]3CSCC[C@H]3[C@H](/C=C/c3ccc(-c4cccc(C(F)(F)F)c4)cn3)[C@H]12 | 22 |  | 
12 | C[C@H]1OC(=O)[C@@H]2C[C@@H]3CN(C(=O)C4CC4)CC[C@H]3[C@H](/C=C/c3ccc(-c4cccc(F)c4)cn3)[C@H]12 | 15.5 | 4370 | inhibition in vivo at 3 mg/kg (Cynomolgus monkey [13]): 100%; inhibition in vivo at 3 mg/kg (Cynomolgus monkey [14]): 72%
13 | C[C@H]1OC(=O)[C@@H]2C[C@@H]3C[S+]([O-])CC[C@H]3[C@H](/C=C/c3ccc(-c4cccc(C(F)(F)F)c4)cn3)[C@H]12 (stereo in doubt) | 80 |  | 
14 | C[C@H]1OC(=O)[C@@H]2C[C@@H]3COCC[C@H]3[C@H](/C=C/c3ccc(-c4ccccc4Cl)cn3)[C@H]12 | 13 |  | 
15 | C[C@H]1OC(=O)[C@@H]2C[C@@H]3COCC[C@H]3[C@H](/C=C/c3ccc(-c4cccc(Cl)c4)cn3)[C@H]12 | 19 |  | 
16 | CCCS(=O)(=O)N1CC[C@@H]2[C@H](C[C@H]3C(=O)O[C@H](C)[C@H]3[C@H]2/C=C/c2ccc(-c3cccc(F)c3)cn2)C1 | 101 |  | 
17 | CCOC(=O)N1CC[C@@H]2[C@H](C[C@H]3C(=O)O[C@H](C)[C@H]3[C@H]2/C=C/c2ccc(-c3cccc(C(F)(F)F)c3)cn2)C1 | 11 |  | 

Row | Compound | IC50 [1] [nM] | AUC(0-t) at 6 h [8] [ng·h/mL] | other results
18 | COCCOC(=O)N1CC[C@@H]2[C@H](C[C@H]3C(=O)O[C@H](C)[C@H]3[C@H]2/C=C/c2ccc(-c3cccc(F)c3)cn2)C1 | 16.5 | 88 | 
19 | C[C@H]1OC(=O)[C@@H]2C[C@@H]3COCC[C@H]3[C@H](/C=C/c3ccc(-c4cccc(F)c4F)cn3)[C@H]12 | 26 | 1190 | 
20 | C[C@H]1OC(=O)[C@@H]2C[C@@H]3CN(C(=O)C4CC4)CC[C@H]3[C@H](/C=C/c3ccc(-c4ccccc4F)cn3)[C@H]12 | 8 | 6010 | inhibition in vivo at 3 mg/kg (Cynomolgus monkey [13]): 45%; inhibition in vivo at 3 mg/kg (Cynomolgus monkey [14]): 39%
21 | C[C@H]1OC(=O)[C@@H]2C[C@@H]3CN(C(N)=O)CC[C@H]3[C@H](/C=C/c3ccc(-c4cccc(F)c4)cn3)[C@H]12 | 1100 |  | 
22 | CC(C)C(=O)N1CC[C@@H]2[C@H](C[C@H]3C(=O)O[C@H](C)[C@H]3[C@H]2/C=C/c2ccc(-c3cccc(C(F)(F)F)c3)cn2)C1 | 113 |  | 
23 | CCOC(=O)N1CCC[C@H]2[C@H](/C=C/c3ccc(-c4ccccc4F)cn3)[C@@H]3[C@@H](C)OC(=O)[C@@H]3C[C@@H]21 | 153 |  | 
24 | CCOC(=O)N1CCC[C@H]2[C@H](/C=C/c3ccc(-c4cccnc4)cn3)[C@@H]3[C@@H](C)OC(=O)[C@@H]3C[C@@H]21 |  |  | Activity [18]: inactive
25 | C[C@H]1OC(=O)[C@@H]2C[C@@H]3COCC[C@H]3[C@H](/C=C/c3ccc(-c4cccc(Cl)c4Cl)cn3)[C@H]12 | 21 |  | 
26 | CCOC(=O)N1CC[C@@H]2[C@H](C[C@H]3C(=O)O[C@H](C)[C@H]3[C@H]2/C=C/c2ccc(-c3ccccc3F)cn2)C1 | 8 | 3780 | inhibition in vivo at 3 mg/kg (Cynomolgus monkey [13]): 55%; inhibition in vivo at 3 mg/kg (Cynomolgus monkey [14]): 55%
27 | C[C@H]1OC(=O)[C@@H]2C[C@@H]3COCC[C@H]3[C@H](/C=C/c3ccc(-c4cccc(F)c4)cn3)[C@H]12 | 26 | 850 | inhibition in vivo at 1 mg/kg (Cynomolgus monkey [2]): 80%; Activity (Cynomolgus monkey [3]): Active
28 | CCOC(=O)N1CCC[C@H]2[C@H](/C=C/c3ccc(-c4cccc(C#N)c4)cn3)[C@@H]3[C@@H](C)OC(=O)[C@@H]3C[C@@H]21 | 295 |  | 
29 | CCOC(=O)N1CCC[C@H]2[C@H](/C=C/c3ccc(-c4ccccc4C)cn3)[C@@H]3[C@@H](C)OC(=O)[C@@H]3C[C@@H]21 | 600 |  | 
30 | C[C@H]1OC(=O)[C@@H]2C[C@@H]3CNCC[C@H]3[C@H](/C=C/c3ccc(-c4cccc(C(F)(F)F)c4)cn3)[C@H]12 | 600 |  | 
31 | C[C@H]1OC(=O)[C@@H]2C[C@@H]3CS(=O)(=O)CC[C@H]3[C@H](/C=C/c3ccc(-c4cccc(C(F)(F)F)c4)cn3)[C@H]12 | 200 |  | 
32 | CCOC(=O)N1CC[C@@H]2[C@H](C[C@H]3C(=O)O[C@H](C)[C@H]3[C@H]2/C=C/c2ccc(-c3ccccn3)cn2)C1 | 33.5 |  | inhibition in vivo at 3 mg/kg (Cynomolgus monkey [13]): 67%; inhibition in vivo at 3 mg/kg (Cynomolgus monkey [14]): 29%
33 | CCNC(=O)N1CC[C@@H]2[C@H](C[C@H]3C(=O)O[C@H](C)[C@H]3[C@H]2/C=C/c2ccc(-c3cccc(F)c3)cn2)C1 | 18.5 | 2050 | inhibition in vivo at 3 mg/kg (Cynomolgus monkey [13]): 47%; inhibition in vivo at 3 mg/kg (Cynomolgus monkey [14]): 34%
